Results gathered from unrelated publications.
Each line is one published result; the experiments were not run side by side.
Target: Serine/threonine-protein kinase Chk1 (CHEK1, Homo sapiens, UniProt O14757)
Residues used in one study (O14757 1-476): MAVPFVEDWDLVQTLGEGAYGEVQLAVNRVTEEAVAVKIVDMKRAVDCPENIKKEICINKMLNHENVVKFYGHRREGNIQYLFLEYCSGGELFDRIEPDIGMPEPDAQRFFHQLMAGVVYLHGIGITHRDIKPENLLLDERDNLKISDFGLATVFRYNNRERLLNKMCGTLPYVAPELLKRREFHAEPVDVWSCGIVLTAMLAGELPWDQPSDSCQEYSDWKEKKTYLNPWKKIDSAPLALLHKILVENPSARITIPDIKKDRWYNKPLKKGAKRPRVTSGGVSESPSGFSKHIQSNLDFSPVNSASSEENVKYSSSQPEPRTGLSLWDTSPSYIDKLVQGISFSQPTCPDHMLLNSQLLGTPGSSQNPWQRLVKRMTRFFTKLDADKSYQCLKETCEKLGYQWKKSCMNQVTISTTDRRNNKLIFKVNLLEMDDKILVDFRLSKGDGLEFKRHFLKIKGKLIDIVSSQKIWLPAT

Structure (SMILES)	read-out	method	concentration	remaining binding [%]
FC(F)(F)c1ccc2c(c1)nc(-c1cccnc1)n2C1CC1	cell-free assay	competition with immobilised ligand	1 µM	100
O=C(c1ccc(Nc2nccc(-c3cc4ccccc4s3)n2)cc1)N1CCC(N2CCCC2)CC1	binding	competition with immobilised ligand	1 µM	100
Cc1cnn2ncc(-c3ccnc(N(C)C)n3)c2c1	binding		1 µM	100
CCN1CCN(Cc2ccc(C(=O)Nc3ccc(C)c(Oc4ccc5c(c4)CC(=O)N5)c3)cc2C(F)(F)F)CC1	binding	competition with immobilised ligand	1 µM	100
N#Cc1ccccc1CSc1nnc2c(n1)[nH]c1ccccc12	binding	competition with immobilised ligand	10 µM	87
CN(C)C(=O)Cn1cc(-c2nc([C@@](C)(c3ccc(-c4cnc(N)nc4)cc3)C3CC3)no2)cn1	cell-free assay	competition with immobilised ligand	1 µM	85
Nc1ncc2c(n1)-c1c([nH]c3ccc(C#CC4CC4)cc13)CCCC2	binding	competition with immobilised ligand	1 µM	97
CNC(=O)[C@@H]1CC[C@@H](n2c(-c3ccc4cnccc4c3)nc3ccc(C(=O)NCc4cccc(C(N)=O)c4)cc32)C1	binding	competition with immobilised ligand	1 µM	100
O=C(NCCCC1CCCCC1)c1ccc(CNC(=O)c2cnn(-c3ccccc3)c2C(F)(F)F)cc1	cell-free assay	competition with immobilised ligand	0.1 µM	100
O=C(NCCCN1CCOCC1)c1ccc(Nc2ncc(Cl)c(-c3ccc(Cl)s3)n2)cc1	binding	competition with immobilised ligand	1 µM	57
CCc1ccccc1C(=O)Nc1n[nH]c2c(C)c(F)c(C3C(C#N)=C(C)N(C)C(C)=C3C#N)cc12	cell-free assay	competition with immobilised ligand	1 µM	91
O=C(Nc1c[nH]nc1C(=O)NC1CCNCC1)c1cc(F)cc(F)c1	binding	competition with immobilised ligand	1 µM	100
CC(C)(C)c1ccc(-c2nc(CBr)nn2-c2cccc(O)c2)cc1	cell-free assay	competition with immobilised ligand	10 µM	86
CC1CCCN1c1nccc(-c2cnn3ncccc23)n1 (stereo not drawn)	binding		1 µM	99
Cc1cc(-n2nc(Cc3cc(F)cc(C(F)(F)F)c3)nc2C)ccc1C(N)=O	cell-free assay	competition with immobilised ligand	1 µM	100
Cc1cnc(Nc2ccc(C(=O)N3CCC(N4CCCC4)CC3)cc2)nc1-c1cc2ccccc2s1	binding	competition with immobilised ligand	1 µM	33
CN(c1nccc(-c2cnn3ncccc23)n1)C1CC1	binding		1 µM	78
Cc1cc(C)c(-n2ccn3nc(-c4cccnc4)cc23)cc1NC(=O)c1cc(C#N)cc(S(F)(F)(F)(F)F)c1	cell-free assay	competition with immobilised ligand	0.1 µM	86
C[C@@H]1CCN(c2nccc(-c3cnn4ncccc34)n2)C1	binding		1 µM	100
C[C@@H]1CN(c2ccc3ncc(-c4ccc5[nH]nc(C6CC6)c5c4)n3n2)C[C@H](C)O1	binding	competition with immobilised ligand	50 nM	91
N[C@H]1CCN(c2nccc(-c3cnn4ncccc34)n2)C1	binding		1 µM	100
N#Cc1ccc(Nc2ccc3[nH]c(=O)[nH]c3c2)c(Cl)c1	cell-free assay	competition with immobilised ligand	1 µM	98
F[C@@H]1CCN(c2nccc(-c3cnn4ncccc34)n2)C1	binding		1 µM	92
COc1ncc2cc3ccccc3nc2c1C#N	cell-free assay	competition with immobilised ligand	5 µM	100
